# CHRM1 agonist: human M1 muscarinic receptor agonism; activation, % at 3 µM; AID 588814; 0.33% of 360,000 active; CHO-K1 hM1, Fluo-8 calcium fluorescence, agonist mode; 0% DMSO, 100% acetylcholine EC100;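 active = activation above the run's mean compound activation plus 3 SD, cut at about 16% in these data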;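 also: peak over basal fluorescence ratio within a 140 s kinetic read after compound addition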
# Target sequence (P11229 whole entry, looked up): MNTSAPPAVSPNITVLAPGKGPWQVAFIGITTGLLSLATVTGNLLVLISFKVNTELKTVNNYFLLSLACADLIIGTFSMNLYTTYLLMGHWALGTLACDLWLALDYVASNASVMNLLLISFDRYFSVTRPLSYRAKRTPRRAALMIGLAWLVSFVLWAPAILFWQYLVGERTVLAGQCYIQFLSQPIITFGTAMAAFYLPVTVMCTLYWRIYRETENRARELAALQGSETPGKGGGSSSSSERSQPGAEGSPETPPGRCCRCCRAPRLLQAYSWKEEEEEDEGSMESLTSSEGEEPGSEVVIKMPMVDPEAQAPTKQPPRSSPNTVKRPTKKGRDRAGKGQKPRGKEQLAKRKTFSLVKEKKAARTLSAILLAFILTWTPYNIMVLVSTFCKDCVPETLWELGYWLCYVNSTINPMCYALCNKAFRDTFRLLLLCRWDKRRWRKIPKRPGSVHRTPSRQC
# M5 ag: CHRM5 agonism in calcium assay; P08912; CHO-K1 hM5 cells, Fluo-8 calcium fluorescence; 0% DMSO wells, 100% maximal acetylcholine response; activation, % at 3 µM; 0.19% of 360,000 active; AID 624037;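 active = activation above the run's mean over test compounds plus 3 SD, cut at about 23% in these data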;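 also: signal is peak over basal fluorescence ratio across the kinetic read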
# CHRM5 PAM: CHRM5 positive allosteric modulation; P08912; 0.3% of 360,000 active; CHO-K1 hM5, Fluo-8 calcium, ACh EC20 PAM; 0% = ACh EC20, 100% = ACh EC100; activation, % at 3 µM;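 active = activation above the run cutoff, the mean activation of all test compounds plus 3 SD, cut at about 18% in these data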
#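 system = human M5 receptor in CHO-K1 cells | compound = one concentration, 3 µM final (nominal) | schedule = Post-acetylcholine fluorescence recording 140 s | signal = Fluo-8 calcium dye fluorescence, kinetic read | benchmarks = low control EC20 acetylcholine (0%), high control EC100 acetylcholine (100%) | repeats = singlicate, one well per test compound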
# CHRM5 antagonist: antagonists of human muscarinic M5 receptor (CHRM5); inhibition, % at 3 µM; CHO-hM5 cells, Fluo-8 calcium fluorescence, ACh EC80; 0.59% of 360,000 active; P08912; AID 624040;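 active = inhibition above a per-plate cutoff, the mean of that plate's test compounds plus 3 SD, cut at about 27% in these data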
# CHRM1 PAM: positive allosteric modulators of human M1 muscarinic receptor; P11229; CHO-K1 hM1, Fluo-8 calcium fluorescence, ACh EC20; 0% = ACh EC20, 100% = maximal ACh; activation, % at 3 µM; 0.088% of 360,000 active; AID 588819; in the data active = activation above about 19%, passing the limit was not always enough
# CHRM1 antagonist: human CHRM1 antagonism. P11229. CHO-K1 hM1, Fluo-8 calcium fluorescence, ACh EC80 antagonist. inhibition, % at 3 µM. 1.3% of 360,000 active. AID 588852;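 active = percent inhibition above its own plate's cutoff, namely the mean of that plate's compound wells plus 3 SD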;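 also: peak over basal fluorescence ratio during 140 s after agonist addition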
# Hits are given with their value; – = inactive; · = no result given; ! = a repeat was not active. Hits are enriched below; roughly 2% of the tested compounds scored in any of these assays.
SMILES,CHRM1 agonist,M5 ag,CHRM5 PAM,CHRM5 antagonist,CHRM1 PAM,CHRM1 antagonist
O=C(Nc1ccc(F)cc1)Nc1ccc(N2CCCC2)c(S(=O)(=O)Nc2ccccc2Cl)c1,–,–,–,28.7,–,–
Cn1c2c(c(=O)n(C)c1=O)C(C(F)(F)F)(C(F)(F)F)N=C(c1ccc(Cl)cc1)N2,–,–,–,–,–,23.8
Cc1ccc(OC(C)C(=O)Nc2ccc(S(=O)(=O)Nc3nccs3)cc2)cc1 (stereo not given),–,–,–,–,–,–
NNC(=O)c1ccc(CSc2cccc3cccnc23)cc1,29,–,–,–,–,–
CC1(C(=O)NS(=O)(=O)c2ccc(Cl)s2)CCN1C(=O)C1(c2ccc(Cl)cc2)CCC1 (stereo not given),–,–,–,–,–,–
CCOC(=O)[C@]12CCCC=C1N(Cc1ccccc1)C(=O)[C@H](CC(=O)NCCCCc1ccccc1)C2,·,–,–,–,·,·
Cc1c(NN=C(C#N)C#N)c(=O)n(-c2ccccc2)n1C,–,–,–,–,–,–
Cc1cc(C)c2c(CN3CCN(Cc4ccc5c(c4)OCO5)CC3)cc(=O)oc2c1,–,–,–,–,–,32.6
CCN(CC)C(=O)C1=C(C)N(Cc2ccc(C(C)(C)C)cc2)C(=O)C(CC(=O)NCC2CCCCC2)C1 (stereo not given),–,–,–,–,–,–
CC1c2cc3c(cc2CCN1C(=O)c1ccc(Cl)cc1)OCCCO3 (stereo not given),–,–,–,–,–,–
CCOC(=O)C1CCN(CCC(=O)Nc2ccc(Cl)cc2)CC1,–,–,–,–,–,–
CCc1ccc([C@@H]2C[C@H]3CN(Cc4ccccc4OC)C(=O)[C@]34CCCN24)cc1,–,–,–,–,–,47.1
O=[N+]([O-])c1ccc(/C=C/C2=NN(c3ccccc3)C(c3ccco3)C2)o1 (stereo not given),66.2,57.8,–,51.7,–,60.0
CCCCCCCCCCOC(=O)Cn1c(COc2ccc(Cl)cc2)[n+](C)c2ccccc21,–,–,–,–,–,43
COC(=O)CNc1nc(-c2cccnc2)nc2ccccc12,–,–,–,–,–,–
COc1ccc(Nc2nc(Nc3ccc(OC)cc3)nc(-n3[nH]c(=O)c(C)c3C)n2)cc1,–,–,–,31,–,33
CCN(c1ccccc1)S(=O)(=O)c1cccc(C(=O)NCC(c2cccs2)N(C)C)c1 (stereo not given),–,–,–,–,–,52
C[C@@H]1CN([C@H](C)CO)C(=O)CCCn2nncc2CO[C@H]1CN(C)S(=O)(=O)c1ccc(Oc2ccccc2)cc1,–,–,–,–,–,–
C[C@H]1CN([C@@H](C)CO)C(=O)CCCn2nncc2CO[C@H]1CN(C)C(=O)Nc1ccc2c(c1)OCO2,–,–,–,–,–,–
CC(C)(C)c1ccc(-n2ncc3c2CCCC3NC(=O)CN2CCCCC2=O)cc1 (stereo not given),–,–,–,–,–,–
CCCC(=O)N1CCCC1(C)C(=O)NCc1c(F)ccc(C)c1F (stereo not given),–,–,–,–,–,–
Cc1ccc[n+](CC(=O)c2cc3ccccc3oc2=O)c1,–,–,–,–,–,90
CCOC(=O)C1CCN(C(=S)Nc2cccc(C)c2)CC1,–,–,–,–,–,–
CC1(C(=O)NCCc2c[nH]c3ccccc23)CCN1Cc1ccccc1OC(F)F (stereo not given),–,–,–,–,–,–
COc1c(O)cc2c(c1O)C1OC(CO)C(O)C(O)C1OC2=O (stereo not given),48.4,45.7,–,–,–,–
SMILES,CHRM1 agonist,M5 ag,CHRM5 PAM,CHRM5 antagonist,CHRM1 PAM,CHRM1 antagonist
O=C(CSc1nnc(Cc2ccccc2)o1)c1ccc(F)cc1,–,–,–,–,–,–
CCc1nc2ccc(C(=O)NCCOc3ccc(OC)cc3)cn2c1N(C)Cc1ccc(OC)cc1,–,–,–,–,–,30
CN(C)c1ccc(/C=C2\SC(=S)N(Nc3ncc(C(F)(F)F)cc3Cl)C2=O)cc1,37,–,–,31,–,61
CCCCc1nc2n[nH]c(N)c2c2c1CCCC2,–,–,22.3,–,–,–
Cc1cc(SCC(=O)O)nc2ccccc12,–,–,18.3!,–,–,–
COCc1cc(C)nc(SCC[N+](C)(C)CC(=O)Nc2cccc(C(F)(F)F)c2)c1C#N,–,–,–,–,–,40
CNc1cncc(-c2cccc(OC)c2F)n1,–,–,–,–,–,–
Cc1cccc(C)c1NC(=O)C(c1ccncc1)n1c(=O)c(-c2cc3ccccc3[nH]2)nc2ccccc21 (stereo not given),·,–,–,–,·,·
Cc1cc(S(=O)(=O)Nc2ccc(C(=O)NCCCN3CCCC3=O)cc2)ccc1F,–,–,–,–,–,–
Cc1ccc(-c2nnc(N3CCOCC3)c3ccccc23)cc1S(N)(=O)=O,–,–,19,–,–,–
Cn1c2ccccc2c(=O)c2c(=O)n(C3CCCCC3)c(-c3ccco3)nc21,19,–,–,–,–,–
COc1ccc2[nH]c(=O)c(CN(Cc3cccs3)S(=O)(=O)c3c(C)ccc4nsnc34)cc2c1,–,–,–,–,–,44.5
COc1cccc(-c2nc3nc(C)cc(C)n3c2NCc2ccccc2)c1,·,–,–,–,·,·
O=C(Nc1cc(S(=O)(=O)N2CCOCC2)ccc1Cl)C1CCC1,–,–,–,–,–,27
Cn1cc(Cl)c(C(=O)Nc2nccs2)n1,–,–,–,–,–,–
CCCC(CCC)C(=O)Nc1ccc2c(c1)N(C(=O)CN1CCN(C)CC1)c1ccccc1CC2,–,–,–,31,–,78
COc1cccc(C2Nc3ccccc3C(=O)N2Cc2ccccc2)c1 (stereo not given),–,–,28.0,27.6,–,–
C[C@@]12C(=O)Nc3ccc(F)cc3C(=O)N1[C@H]1c3ccccc3OC[C@@H]1[C@@H]2c1ccccc1,–,–,–,56.8,–,89.1
O=C1C2C3c4ccccc4C(c4ccccc43)[C@@H]2C(=O)N1c1nc(-c2ccccc2)cs1 (stereo not given in full),–,–,–,–,–,–
COc1cccc(OC)c1C(=O)Nc1ccccc1C(=O)N1CCOCC1,–,–,–,33,–,–
CC(C)NC(=O)c1cc(C2CCCCN2S(=O)(=O)c2ccc(F)cc2F)on1 (stereo not given),–,–,–,–,–,–
CC(=O)N1CCc2cc(S(=O)(=O)N3CCc4ccccc43)ccc21,–,–,–,–,–,59.7
Cc1ccc(N2C(=O)N(CC(=O)Nc3ccccc3C)C(=O)C2C)cc1 (stereo not given),–,–,19,–,–,–
CC(C)NC(=O)C1(C)CCCN1C(=O)c1ccccc1Br (stereo not given),–,–,–,–,–,–
CCOc1cc2c3c(c1)C(C)=CC(C)(C)N3C(=O)C2=O,–,56,–,–,–,–

# Screens (PubChem)
